Assay [1] has as its target T1, Nicotinamide phosphoribosyltransferase (Homo sapiens, UniProt P43490). Briefly: Positive allosteric modulator activity at human C-terminal his 6 tagged NAMPT using NAM and PRPP as substrate by coupled enzymatic analysis.
Target sequence in this assay (P43490 whole entry): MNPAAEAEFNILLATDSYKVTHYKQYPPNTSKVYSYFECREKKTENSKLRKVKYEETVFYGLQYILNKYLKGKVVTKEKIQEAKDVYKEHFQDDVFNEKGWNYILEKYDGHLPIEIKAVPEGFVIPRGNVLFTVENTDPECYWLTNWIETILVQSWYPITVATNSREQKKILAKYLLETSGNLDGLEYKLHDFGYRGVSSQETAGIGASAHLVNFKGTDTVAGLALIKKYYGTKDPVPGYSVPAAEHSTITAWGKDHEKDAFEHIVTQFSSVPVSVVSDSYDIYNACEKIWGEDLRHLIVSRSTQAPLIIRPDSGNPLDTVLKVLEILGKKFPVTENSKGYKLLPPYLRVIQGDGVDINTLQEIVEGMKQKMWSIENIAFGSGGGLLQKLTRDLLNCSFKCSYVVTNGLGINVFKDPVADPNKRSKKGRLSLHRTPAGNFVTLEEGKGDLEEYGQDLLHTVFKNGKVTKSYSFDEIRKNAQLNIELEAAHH
The subject of assay [2] is HT-22. Kind of assay: Inhibition of oxidative stress in HT-22 cells assessed as fold reduction in […] induced ROS level at 2.5 uM measured after 18 to 24 hrs by MitoSOX red dye based flow cytometry analysis. Conditions: time 18-24 hrs. Type of assay: functional, Mus musculus. The method, boiled down:
(§1)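 HT22 mouse hippocampal neuronal cells (passage 12-50) grown in DMEM with 10% FBS, seeded at 3,000-5,000 cells/well on poly D-lysine-coated wells and left overnight. Cells were pretreated with compound in matched DMSO/PBS vehicle for 18-24 h, then stressed with recombinant mouse TNFα for a further 18-24 h. Staining in PBS used 1 μM calcein-AM, 5 μM MitoSOX and 10 μg/mL Hoechst for 30-45 min. Mitochondrial ROS was read as MitoSOX mean intensity on a Celigo imaging cytometer and given as fold-change over vehicle. Each run had ≥3 intraplate replicates, and the assay was repeated in ≥3 separate experiments.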

Assay [3] has as its system HT-22. Briefly: Inhibition of oxidative stress in HT-22 cells assessed as fold reduction in […] induced ROS level at 5.0 uM measured after 18 to 24 hrs by MitoSOX red dye based flow cytometry analysis. Type of assay: functional, Mus musculus. The note with it: time 18-24 hrs. The method, boiled down:
as §1
(Flow cytometry measures light scatter and fluorescence of single cells or particles in a stream.)

In assay [4] the target is T1, Nicotinamide phosphoribosyltransferase. Kind of assay: Positive allosteric modulator activity at C-terminal his 6 tagged NAMPT in human THP-1 cells assessed as increase in NAD+ level at 30 uM incubated for 24 hrs by NAD-glo assay relative to control. It is filed as cell-based. The method, boiled down:
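THP-1 cells in RPMI 1640 with 10% heat-inactivated FBS, seeded at 37,500 cells/well (low passage). Held 1.5 h at 37 °C, 5% CO2, then treated with compound in DMSO (final ≤1%) for 24 h. NAD+ measured by NAD+/NADH-Glo luminescence. Three separate experiments per concentration.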
Target sequence in this assay (P43490 whole entry, looked up): as the sequence (P43490 whole entry) above

In assay [5] the test system is HT-22. Briefly: Inhibition of oxidative stress in HT-22 cells assessed as reduction in […] induced ROS level at 20 to 40 uM measured after 18 to 24 hrs by MitoSOX red dye based flow cytometry analysis. The note with it: Mus musculus, dose 20-40 µM, time 18-24 hrs. It is filed as functional, cell-based. The method, boiled down: (§2)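 HT22 mouse hippocampal neuronal cells (passage 12-50) seeded at 3,000-5,000 cells/well on poly D-lysine-coated wells and incubated overnight. Cells pretreated with compound (DMSO stocks, matched vehicle) for 18-24 h, then exposed to glutamate or mouse TNFα for 18-24 h. Stained in PBS with 1 μM calcein-AM, 5 μM MitoSOX and 10 μg/mL Hoechst for 30-45 min. Imaging cytometry; MitoSOX mean intensity expressed as fold over vehicle. At least three experiments, each with at least triplicate wells.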

Assay [6] deals with HT-22. Kind of assay: Neuroprotective activity against glutamate induced excitotoxicity in HT-22 cells assessed as decrease in ROS activity at 20 to 40 uM measured after 18 to 24 hrs by MitoSOX red dye based flow cytometry analysis. The note with it: Mus musculus, dose 20-40 µM, time 18-24 hrs. Type of assay: functional, cell-based. The method, boiled down:
as §2

Assay [7] relates to HT-22. Briefly: Neuroprotective activity against glutamate induced excitotoxicity in HT-22 cells assessed as decrease in ROS activity measured after 18 to 24 hrs MitoSOX red dye based flow cytometry analysis. Conditions: Mus musculus, dose 1.25-40 µM, time 18-24 hrs. It is filed as functional, cell-based. The method, boiled down:
as §2

Assay [8] deals with HT-22. Kind of assay: Inhibition of oxidative stress in HT-22 cells assessed as fold reduction in […] induced ROS level at 0.3 uM measured after 18 to 24 hrs by MitoSOX red dye based flow cytometry analysis. It is filed as functional, Mus musculus. Conditions: time 18-24 hrs. The method, boiled down:
as §1

Assay [9] relates to HT-22. Kind of assay: Inhibition of oxidative stress in HT-22 cells assessed as fold reduction in […] induced ROS level at 40 uM measured after 18 to 24 hrs by MitoSOX red dye based flow cytometry analysis. It is filed as functional, Mus musculus. The note with it: time 18-24 hrs. An outline of the steps:
as §1

Molecules are shown by their SMILES. Activity calls are given as the source filed them. No cut-off for these calls is given here. A value given as a limit tells only on which side of the number the result lay.

Take `COc1ccc(CN(CCC2(C(C)C)CCOC(C)(C)C2)C(=O)c2ccc(Br)s2)cc1` (stereo not given): in [1] (read-out: EC50), the EC50 stood at 12.8 µM.
As for `CC(C)C1(CCN(Cc2ccc(N(C)C)cc2)C(=O)c2ccco2)CCOC(C)(C)C1` (stereo not given), the “fold change (FC)” value is listed as 1.247 in the assay on HT-22 [2] and 1.287 in the assay on HT-22 [3]. Also, the EC50 in [1] (read-out: EC50) is 3.29 µM. Also, the Activity in assay [4] (filed as positive allosteric modulator) is 88%; with HT-22 [7] it was “Dose-Dependent Effect”. For the same compound, the inhibition result with HT-22 [5] is “Active”. Also, in the assay on HT-22 [6], the outcome was Active.
Regarding `CC(C)C1(CCN(Cc2ccc(OC(F)(F)F)cc2)C(=O)c2ccco2)CCOC(C)(C)C1` (stereo not given), the EC50 entry in [1] was “Not Active”.
Turning to `O=C(NCc1ccncc1)Nc1ccc(S(=O)(=O)N2CC3CCC(C2)O3)cc1`, the “fold change (FC)” value was 1.348 in the assay on HT-22 [3] and 1.26 with HT-22 [8].
Turning to `COc1ccc(CN(CCC2(C(C)C)CCOC(C)(C)C2)C(=O)c2ccco2)c(C(F)(F)F)c1` (stereo not given), in [1], the EC50 result was “Not Active”.
For the compound `COc1ccc(CNC(=O)c2ccco2)cc1`, in [1], the EC50 entry is recorded as “Not Active”.
Still for that read-out and setting: to `COc1ccc(CN(CCC2(C(C)C)CCOC(C)(C)C2)C(=O)c2cncnc2)cc1` (stereo not given) belongs “Not Active”; to `COc1ccc(CN(CCC2(C(C)C)CCOC(C)(C)C2)C(=O)c2cnc[nH]2)cc1` (stereo not given), more than 8 µM.
With `COc1ccc(CN(CCC2(C(C)C)CCOC(C)(C)C2)C(=O)c2ccco2)cc1` (stereo not given), the “fold change (FC)” value in the assay with HT-22 [2] came to 1.425; in the assay with HT-22 [9], 1.133; in the assay with HT-22 [8], 1.434. Further, the Activity in assay [4] worked out at 18%.
Consider `COc1ccc(CNCCC2CCOCC2)cc1`, for which, in assay [1], the EC50 result was “Not Active”.

As usually defined, the EC50 is the concentration needed to bring the measured effect to its halfway point.

Values taken from ChEMBL document CHEMBL5357070, “Nicotinamide Phosphoribosyltransferase Positive Allosteric Modulators Attenuate Neuronal Oxidative Stress” (ACS Med Chem Lett, 2024).
